Measured values from ChEMBL document CHEMBL1154204, “Design, synthesis and pharmacological screening of novel nitric oxide donors containing 1,5-diarylpyrazolin-3-one as nontoxic NSAIDs” (Eur J Med Chem, 2009).
Values after ≈ are worked out from the molar mass of the structure shown.

Columns and labels:
[1] = system: Rattus norvegicus; assay: Gastrointestinal toxicity in Wistar rat assessed as ulcer index at 33.70 mg/kg, po; assay type: organism-based; parameters: dose 33.7 mg/kg, route oral; details: in vivo, 33.7 mg/kg
[2] = system: Mus musculus; assay: Analgesic activity in Swiss albino mouse assessed as inhibition of acetic acid-induced writhing at 0.00001911 mol/kg, po administered 1 hr before acetic acid challenge measured after 25 mins; assay type: functional
Method in brief: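 Acetic acid writhing in mice. Compounds were suspended in 1.0% aqueous sodium CMC and given orally at equimolar doses equivalent to 6 mg/kg indomethacin (0.00001911 mol/kg). Writhes were counted over 25 min after treatment, n = 6, and reported as % inhibition versus vehicle control. One-way ANOVA with Dunnett's test.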

[3] = system: Rattus norvegicus; assay: Gastrointestinal toxicity in Wistar rat assessed as ulcer index at 38.27 mg/kg, po; assay type: organism-based; parameters: dose 38.27 mg/kg, route oral; details: in vivo
[4] = system: Rattus norvegicus; assay: Gastrointestinal toxicity in Wistar rat assessed as gastric mucosal layer disruption at 40.71 mg/kg, po by histopathological study; assay type: organism-based, Gastric mucosa; parameters: dose 40.71 mg/kg, route oral; details: in vivo
[5] = system: Rattus norvegicus; assay: Gastrointestinal toxicity in Wistar rat assessed as ulcer index at 34.84 mg/kg, po; assay type: organism-based; parameters: dose 34.84 mg/kg, route oral; details: in vivo
[6] = system: Rattus norvegicus; assay: Antiinflammatory activity in Wistar rat assessed as inhibition of carrageenan-induced paw edema measured after 2 hrs at 6 mg/kg, po equimolar dose of indomethacin administered 1 hr before carrageenan challenge; assay type: functional
Method in brief: (§1)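 Wistar rats of either sex, 120–140 g, fasted 24 h, n = 6 per group. Compounds were suspended in 1.0% aqueous sodium CMC and dosed orally, equimolar to indomethacin 6 mg/kg, 1 h before subplantar carrageenan (1.0% w/v, 0.1 mL) into the right hind paw. Paw volume was read by plethysmometer before and after injection. Results are % inhibition versus vehicle control. ANOVA with Dunnett's test.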

[7] = system: Rattus norvegicus; assay: Gastrointestinal toxicity in Wistar rat assessed as gastric mucosal layer disruption at 38.27 mg/kg, po by histopathological study; assay type: organism-based, Gastric mucosa; parameters: dose 38.27 mg/kg, route oral; details: in vivo
[8] = system: Rattus norvegicus; assay: Gastrointestinal toxicity in Wistar rat assessed as gastric mucosal layer disruption at 34.84 mg/kg, po by histopathological study; assay type: organism-based, Gastric mucosa; parameters: dose 34.84 mg/kg, route oral; details: in vivo
[9] = system: Rattus norvegicus; assay: Gastrointestinal toxicity in Wistar rat assessed as ulcer index at 40.71 mg/kg, po; assay type: organism-based; parameters: dose 40.71 mg/kg, route oral; details: in vivo
[10] = system: Aorta; assay: Vasorelaxant activity in Wistar rat aorta assessed as inhibition of norepinephrine-induced contractions; assay type: functional, tissue-based
Method in brief: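 Endothelium-intact aortic rings were accepted only if relaxation was ≥70% of the NE-induced contraction. Rings were then contracted with NE or 30 mM KCl, and test compounds were added cumulatively once a stable plateau was reached. EC50 values were calculated from cumulative concentration-response curves.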

[11] = system: Rattus norvegicus; assay: Gastrointestinal toxicity in Wistar rat assessed as gastric mucosal layer disruption at 33.70 mg/kg, po by histopathological study; assay type: organism-based, Gastric mucosa; parameters: dose 33.7 mg/kg, route oral; details: in vivo, 33.7 mg/kg
[12] = Induction of nitric oxide release at 0.1 mM in pH 7.4 phosphate buffer in presence of 5 mM L-cysteine by Griess method; details: pH 7.4, 100 µM
[13] = system: Rattus norvegicus; assay: Gastrointestinal toxicity in Wistar rat assessed as ulcer incidence at 33.70 mg/kg, po; assay type: organism-based; parameters: dose 33.7 mg/kg, route oral; details: in vivo, 33.7 mg/kg
[14] = system: Rattus norvegicus; assay: Antiinflammatory activity in Wistar rat assessed as inhibition of carrageenan-induced paw edema measured after 1 hr at 6 mg/kg, po equimolar dose of indomethacin administered 1 hr before carrageenan challenge; assay type: functional; method in brief: as §1
[15] = system: Rattus norvegicus; assay: Antiinflammatory activity in Wistar rat assessed as inhibition of carrageenan-induced paw edema measured after 3 hrs at 6 mg/kg, po equimolar dose of indomethacin administered 1 hr before carrageenan challenge; assay type: functional; method in brief: as §1
[16] = system: Rattus norvegicus; assay: Gastrointestinal toxicity in Wistar rat assessed as ulcer incidence at 38.27 mg/kg, po; assay type: organism-based; parameters: dose 38.27 mg/kg, route oral; details: in vivo
[17] = system: Rattus norvegicus; assay: Gastrointestinal toxicity in Wistar rat assessed as ulcer incidence at 34.84 mg/kg, po; assay type: organism-based; parameters: dose 34.84 mg/kg, route oral; details: in vivo
[18] = system: Rattus norvegicus; assay: Gastrointestinal toxicity in Wistar rat assessed as ulcer incidence at 40.71 mg/kg, po; assay type: organism-based; parameters: dose 40.71 mg/kg, route oral; details: in vivo
[19] = system: Rattus norvegicus; assay: Gastrointestinal toxicity in Wistar rat assessed as gastric mucosal layer disruption at 24 mg/kg, po by histopathological study; assay type: organism-based, Gastric mucosa; parameters: dose 24 mg/kg, route oral; details: in vivo
[20] = system: Rattus norvegicus; assay: Gastrointestinal toxicity in Wistar rat assessed as ulcer incidence at 24 mg/kg, po; assay type: organism-based; parameters: dose 24 mg/kg, route oral; details: in vivo
[21] = system: Rattus norvegicus; assay: Antiinflammatory activity in Wistar rat assessed as inhibition of carrageenan-induced paw edema measured after 3 hrs at 6 mg/kg, po administered 1 hr before carrageenan challenge; assay type: functional; method in brief: as §1
[22] = system: Rattus norvegicus; assay: Antiinflammatory activity in Wistar rat assessed as inhibition of carrageenan-induced paw edema measured after 1 hr at 6 mg/kg, po administered 1 hr before carrageenan challenge; assay type: functional; method in brief: as §1
[23] = system: Rattus norvegicus; assay: Antiinflammatory activity in Wistar rat assessed as inhibition of carrageenan-induced paw edema measured after 2 hrs at 6 mg/kg, po administered 1 hr before carrageenan challenge; assay type: functional; method in brief: as §1

Row | EC50 [10] | Activity [12] | Structure (SMILES) | Activity [1] | inhibition (INH) [2] | Activity [3] | Activity [4] | Activity [5] | inhibition in vivo [6] | Activity [7] | Activity [8] | Activity [9] | Activity [11] | Activity [13] | inhibition in vivo [14] | inhibition in vivo [15] | Activity [16] | Activity [17] | Activity [18] | further results
1 | 35.5 mg/L (≈ 75.6 µM) | 0.46% | CCOC(=O)c1c(-c2ccccc2)n(-c2ccc(C(=O)NNC(=O)CO[N+](=O)[O-])cc2)[nH]c1=O | Non-toxic | 56.86% | Non-toxic | Non-toxic | Non-toxic | 57.8% | Non-toxic | Non-toxic | Non-toxic | Non-toxic | Non-toxic | 54% | 59.6% | Non-toxic | Non-toxic | Non-toxic | 
2 | 17.8 mg/L (≈ 43.1 µM) | 0.69% | O=C(CO[N+](=O)[O-])NNC(=O)c1ccc(-n2[nH]c(=O)cc2-c2ccccc2O)cc1 |  | 16.66% |  |  |  | 19.3% |  |  |  |  |  | 23% | 16.4% |  |  |  | 
3 | 28.2 mg/L (≈ 54.8 µM) | 0.49% | CCOC(=O)c1c(-c2ccc([N+](=O)[O-])cc2)n(-c2ccc(C(=O)NNC(=O)CO[N+](=O)[O-])cc2)[nH]c1=O |  | 45.9% |  |  |  | 28.1% |  |  |  |  |  | 27.8% | 22.2% |  |  |  | 
4 | 63.1 mg/L (≈ 126 µM) | 0.35% | CCOC(=O)c1c(-c2ccccc2OC)n(-c2ccc(C(=O)NNC(=O)CO[N+](=O)[O-])cc2)[nH]c1=O | Non-toxic | 50.98% | Non-toxic | Non-toxic | Non-toxic | 30.7% | Non-toxic | Non-toxic | Non-toxic | Non-toxic | Non-toxic | 31% | 25.1% | Non-toxic | Non-toxic | Non-toxic | 
5 | 70.8 mg/L (≈ 146 µM) | 0.27% | CCOC(=O)c1c(-c2ccccc2O)n(-c2ccc(C(=O)NNC(=O)CO[N+](=O)[O-])cc2)[nH]c1=O |  | 10.78% |  |  |  | 26.6% |  |  |  |  |  | 27.8% | 21.1% |  |  |  | 
6 | 50.2 mg/L (≈ 99.6 µM) | 0.37% | CCOC(=O)c1c(-c2ccc(Cl)cc2)n(-c2ccc(C(=O)NNC(=O)CO[N+](=O)[O-])cc2)[nH]c1=O |  | 6.86% |  |  |  | 10.4% |  |  |  |  |  | 3.2% | 6.43% |  |  |  | 

The remaining lines, values behind:

Row | Structure (SMILES) | EC50 [10] | Activity [12] | Activity [1] | inhibition (INH) [2] | Activity [3] | Activity [4] | Activity [5] | inhibition in vivo [6] | Activity [7] | Activity [8] | Activity [9] | Activity [11] | Activity [13] | inhibition in vivo [14] | inhibition in vivo [15] | Activity [16] | Activity [17] | Activity [18] | further results
7 | O=C(CO[N+](=O)[O-])NNC(=O)c1ccc(-n2[nH]c(=O)cc2-c2ccc(Cl)cc2)cc1 | 21.3 mg/L (≈ 49.4 µM) | 0.66% |  | 10.78% |  |  |  | 11.4% |  |  |  |  |  | 5.88% | 5.84% |  |  |  | 
8 | O=C(CO[N+](=O)[O-])NNC(=O)c1ccc(-n2[nH]c(=O)cc2-c2ccccc2)cc1 | 26.7 mg/L (≈ 67.3 µM) | 0.51% |  | 53.92% |  |  |  | 16.1% |  |  |  |  |  | 19.8% | 20.5% |  |  |  | 
9 | O=C(CO[N+](=O)[O-])NNC(=O)c1ccc(-n2[nH]c(=O)cc2-c2ccc([N+](=O)[O-])cc2)cc1 | 49.1 mg/L (≈ 111 µM) | 0.39% | Non-toxic | 45.09% | Non-toxic | Non-toxic | Non-toxic | 27.1% | Non-toxic | Non-toxic | Non-toxic | Non-toxic | Non-toxic | 23.6% | 24% | Non-toxic | Non-toxic | Non-toxic | 
10 | COc1ccccc1-c1cc(=O)[nH]n1-c1ccc(C(=O)NNC(=O)CO[N+](=O)[O-])cc1 | 66.8 mg/L (≈ 156 µM) | 0.32% | Non-toxic | 51.96% | Non-toxic | Non-toxic | Non-toxic | 55.7% | Non-toxic | Non-toxic | Non-toxic | Non-toxic | Non-toxic |  | 57.9% | Non-toxic | Non-toxic | Non-toxic | inhibition in vivo at 6 mg/kg ([14]; dose 6 mg/kg): 55.1%
11 | O=C(O)Cc1ccccc1Nc1c(Cl)cccc1Cl [DICLOFENAC] |  |  |  |  |  |  |  |  |  |  |  |  |  |  |  |  |  |  | Activity [19]: Toxic; Activity [20]: Toxic
12 | COc1ccc2c(c1)c(CC(=O)O)c(C)n2C(=O)c1ccc(Cl)cc1 [INDOMETHACIN] |  |  |  | 54.9% |  |  |  |  |  |  |  |  |  |  |  |  |  |  | inhibition in vivo at 6 mg/kg [21]: 57.9%; inhibition in vivo at 6 mg/kg [22]: 52.7%; inhibition in vivo at 6 mg/kg [23]: 58.3%
